Measured values from ChEMBL document CHEMBL1629488, “Synthesis and biological evaluation of 2-(3',4',5'-trimethoxybenzoyl)-3-aryl/arylaminobenzo[b]thiophene derivatives as a novel class of antiproliferative agents” (Eur J Med Chem, 2010).
Active and inactive are the calls of the source. The calls are words filed in the database; no cut-off is given here.

Key:
[1] = test system: HeLa; experiment: Induction of apoptosis in human HeLa cells assessed as early apoptotic cells at 0.62 uM after 24 hrs using FITC-conjugated annexin V and propidium iodide staining by flow cytometry assay (RVb = 1.5 %); format: functional
[2] = test system: HeLa; experiment: Induction of apoptosis in human HeLa cells assessed as late apoptotic cells at 5 uM after 24 hrs using FITC-conjugated annexin V and propidium iodide staining by flow cytometry assay (RVb = 1.9 %); format: functional
[3] = test system: Jurkat; experiment: Cell cycle arrest in human Jurkat cells assessed as accumulation at G1 phase at 1.25 uM after 24 hrs using propidium iodide staining by flow cytometry relative to control; format: functional
Method in brief: (§1)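 Exponentially growing cells (5 × 10^5) exposed to graded compound levels, 0.312 to 5 μM, for 24 or 48 h; collected, fixed in ice-cold 70% ethanol, treated with lysis buffer containing RNase A and 0.1% Triton X-100, stained with propidium iodide; DNA content read by flow cytometry. Mean ± SEM of two independent experiments.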

[4] = test system: HeLa; experiment: Induction of apoptosis in human HeLa cells assessed as viable cells at 2.5 uM after 24 hrs using FITC-conjugated annexin V and propidium iodide staining by flow cytometry assay (RVb = 94.7 %); format: functional; conditions: read-out: Activity
[5] = test system: HeLa; experiment: Cell cycle arrest in human HeLa cells assessed as accumulation at G2/M phase at 1.25 uM after 24 hrs using propidium iodide staining by flow cytometry relative to control; format: functional; method in brief: as §1
[6] = test system: Jurkat; experiment: Cell cycle arrest in human Jurkat cells assessed as accumulation at G2/M phase after 24 hrs using propidium iodide staining by flow cytometry; format: functional, cell-based; method in brief: as §1
[7] = test system: HeLa; experiment: Induction of apoptosis in human HeLa cells assessed as late apoptotic cells at 1.25 uM after 24 hrs using FITC-conjugated annexin V and propidium iodide staining by flow cytometry assay (RVb = 1.9 %); format: functional
[8] = test system: HeLa; experiment: Upregulation of cyclin B1 protein expression in human HeLa cells after 24 to 48 hrs by Western blot analysis; format: functional, cell-based
Method in brief: (§2)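 Treated cells washed twice in ice-cold PBS, lysed 30 min on ice, lysate cleared at 15000×g, 4 °C, 10 min; protein by BCA. 20 μg per lane on SDS-PAGE (7.5–15%), PVDF transfer, overnight block at 4 °C; primary antibodies 2 h at room temperature, peroxidase secondaries 60 min, ECL detection; β-actin loading control.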

[9] = test system: HeLa; experiment: Cell cycle arrest in human HeLa cells assessed as reduction of cells at G1 phase at 1.25 uM after 24 hrs using propidium iodide staining by flow cytometry; format: functional, cell-based; method in brief: as §1
[10] = test system: HeLa; experiment: Induction of apoptosis in human HeLa cells assessed as increase of Bax protein expression up to 2.5 uM after 24 to 48 hrs by Western blot analysis; format: functional, cell-based; method in brief: as §2
[11] = test system: HeLa; experiment: Induction of apoptosis in human HeLa cells assessed as viable cells at 0.62 uM after 24 hrs using FITC-conjugated annexin V and propidium iodide staining by flow cytometry assay (RVb = 94.7 %); format: functional; conditions: read-out: Activity
[12] = test system: HeLa; experiment: Induction of apoptosis in human HeLa cells assessed as necrotic cells at 0.62 uM after 24 hrs using FITC-conjugated annexin V and propidium iodide staining by flow cytometry assay (RVb = 1.9 %); format: functional
[13] = test system: A549; experiment: Antiproliferative activity against human A549 cells after 72 hrs by MTT assay; format: functional, cell-based; conditions: A549, 72 h
Method in brief: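 A549 and HeLa cells grown in DMEM with 10% FBS and penicillin/streptomycin. Plated at 8 × 10^3 cells/well and held 18 h at 37 °C in 5% CO2. Medium replaced with compound in complete medium at varied concentrations for 72 h at 37 °C, then MTT read.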

[14] = test system: HeLa; experiment: Induction of apoptosis in human HeLa cells assessed as loss of mitochondrial membrane potential at 0.625 to 2.5 uM using Rho123 staining by flow cytometry; format: functional, cell-based; conditions: TDE = time-dependent effect
Method in brief: (§3)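 After 24 or 48 h exposure, HeLa cells were pelleted, resuspended in HBSS with 0.1 μM rhodamine 123, held 20 min at 37 °C, spun and resuspended in HBSS; fluorescence read by flow cytometry. Mean ± S.E.M. of 3 independent experiments.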

[15] = test system: Jurkat; experiment: Antiproliferative activity against human Jurkat cells after 72 hrs by MTT assay; format: functional, cell-based
[16] = test system: HeLa; experiment: Induction of apoptosis in human HeLa cells assessed as caspase-3-mediated cleavage of PARP after 24 to 48 hrs; format: functional, cell-based; method in brief: as §2
[17] = test system: HeLa; experiment: Induction of apoptosis in human HeLa cells assessed as loss of mitochondrial membrane potential after 24 to 48 hrs using Rho123 staining by flow cytometry; format: functional, cell-based; method in brief: as §3
[18] = test system: HeLa; experiment: Induction of apoptosis in human HeLa cells assessed as necrotic cells at 5 uM after 24 hrs using FITC-conjugated annexin V and propidium iodide staining by flow cytometry assay (RVb = 1.9 %); format: functional
[19] = test system: Jurkat; experiment: Cell cycle arrest in human Jurkat cells assessed as accumulation at G2/M phase at 1.25 uM after 24 hrs using propidium iodide staining by flow cytometry relative to control; format: functional; method in brief: as §1
[20] = test system: HeLa; experiment: Cell cycle arrest in human HeLa cells assessed as accumulation at G2/M phase at 0.625 uM after 24 hrs using propidium iodide staining by flow cytometry relative to control; format: functional; method in brief: as §1
[21] = test system: HeLa; experiment: Induction of apoptosis in human HeLa cells assessed as caspase-3-mediated cleavage of PARP after 24 hrs by Western blot analysis; format: functional, cell-based; method in brief: as §2
[22] = test system: HeLa; experiment: Cell cycle arrest in human HeLa cells assessed as hypodiploid peak at sub-G1 phase at 0.312 to 5 uM uM after 48 hrs using propidium iodide staining by flow cytometry; format: functional, cell-based; method in brief: as §1
[23] = test system: HeLa; experiment: Induction of apoptosis in human HeLa cells assessed as necrotic cells at 2.5 uM after 24 hrs using FITC-conjugated annexin V and propidium iodide staining by flow cytometry assay (RVb = 1.9 %); format: functional
[24] = test system: HeLa; experiment: Induction of apoptosis in human HeLa cells assessed as increase of Bcl-2 protein expression up to 2.5 uM after 24 to 48 hrs by Western blot analysis; format: functional, cell-based; method in brief: as §2
[25] = test system: HeLa; experiment: Induction of apoptosis in human HeLa cells assessed as early apoptotic cells at 2.5 uM after 24 hrs using FITC-conjugated annexin V and propidium iodide staining by flow cytometry assay (RVb = 1.5 %); format: functional
[26] = test system: HeLa; experiment: Induction of apoptosis in human HeLa cells assessed as viable cells at 5 uM after 24 hrs using FITC-conjugated annexin V and propidium iodide staining by flow cytometry assay (RVb = 94.7 %); format: functional; conditions: read-out: Activity
[27] = test system: HeLa; experiment: Upregulation of p53 protein expression in human HeLa cells at up to 2.5 uM after 24 to 48 hrs by Western blot analysis; format: functional, cell-based; method in brief: as §2
[28] = test system: HeLa; experiment: Induction of apoptosis in human HeLa cells assessed as late apoptotic cells at 2.5 uM after 24 hrs using FITC-conjugated annexin V and propidium iodide staining by flow cytometry assay (RVb = 1.9 %); format: functional
[29] = test system: HeLa; experiment: Induction of apoptosis in human HeLa cells assessed as caspase-3-mediated cleavage of PARP after 48 hrs by Western blot analysis; format: functional, cell-based; method in brief: as §2
[30] = test system: HL-60; experiment: Antiproliferative activity against human HL60 cells after 72 hrs by MTT assay; format: functional, cell-based; conditions: HL-60, 72 h
[31] = test system: K562; experiment: Antiproliferative activity against human K562 cells after 72 hrs by MTT assay; format: functional, cell-based; conditions: K562, 72 h
[32] = test system: HeLa; experiment: Upregulation of cdc25c protein expression in human HeLa cells at 0.6 to 2.5 uM after 24 to 48 hrs by Western blot analysis; format: functional, cell-based; method in brief: as §2

**Q.** How did the Activity [1] turn out when `CCOc1ccc(Nc2c(C(=O)c3cc(OC)c(OC)c(OC)c3)sc3ccccc23)cc1` was run?
**A.** Its Activity is 5.2%.

**Q.** What about the Activity [2] of the same molecule?
**A.** Its Activity is 25.4%.

**Q.** And the Activity [3]?
**A.** The Activity was 10%.

**Q.** What about the viability at 2.5 µM [4] of the same molecule?
**A.** The viability at 2.5 µM was 49.4%.

**Q.** And the Activity [5]?
**A.** The Activity was 85%.

**Q.** What about the Activity [6] of the same molecule?
**A.** Its Activity is “Dose-dependent effect”.

**Q.** What about the Activity [7] of the same molecule?
**A.** Its Activity is 16%.

**Q.** And the Activity [8]?
**A.** Its Activity is “Dose-dependent effect”.

**Q.** And the Activity [9]?
**A.** The Activity was “Active”.

**Q.** And the Activity [10]?
**A.** Its Activity is “inactive”.

**Q.** And the viability at 0.62 µM [11]?
**A.** The viability at 0.62 µM was 64.9%.

**Q.** What about the Activity [12] of the same molecule?
**A.** The Activity was 15.5%.

**Q.** What about the IC50 [13] of the same molecule?
**A.** The IC50 was 1400 nM.

**Q.** What about the Activity [14] of the same molecule?
**A.** The Activity was “tde”.

**Q.** And the IC50 [15]?
**A.** The IC50 was 300 nM.

**Q.** What about the Activity [16] of the same molecule?
**A.** Its Activity is “Dose-dependent effect”.

**Q.** And the Activity [17]?
**A.** The Activity was “Dose-dependent effect”.

**Q.** What about the Activity [18] of the same molecule?
**A.** The Activity was 17.4%.

**Q.** And the Activity [19]?
**A.** The Activity was 70%.

**Q.** And the Activity [20]?
**A.** The Activity was 52%.

**Q.** What about the Activity [21] of the same molecule?
**A.** The Activity was “Active”.

**Q.** And the Activity [22]?
**A.** The Activity was “Active”.

**Q.** And the Activity [23]?
**A.** Its Activity is 19.3%.

**Q.** And the Activity [24]?
**A.** The Activity was “Active”.

**Q.** And the Activity [25]?
**A.** The Activity was 6.4%.

**Q.** And the viability at 5 µM [26]?
**A.** Its viability at 5 µM is 49.9%.

**Q.** And the Activity [27]?
**A.** Its Activity is “inactive”.

**Q.** And the Activity [28]?
**A.** Its Activity is 24.9%.

**Q.** What about the Activity [29] of the same molecule?
**A.** The Activity was “Active”.

**Q.** What about the IC50 [30] of the same molecule?
**A.** The IC50 was 500 nM.

**Q.** And the IC50 [31]?
**A.** The IC50 was 200 nM.

**Q.** What about the Activity [32] of the same molecule?
**A.** Its Activity is “Active”.
